PG9 binder – binders of HIV-1 gp120 antibody PG9, primary screen, biochemical, TR-FRET; AID 624416, 2012; TR-FRET gp120-PG9 antibody binding; HIV-1 gp120 / PG9 antibody interaction; actives 0.43% (n = 360,000); inhibition, % at 6.7 µM; in the data active = inhibition above about 8.5%
Rev-erbA mod – modulators of Rev-erb alpha DNA binding, primary screen, biochemical, FITC-DNA, fluorescence polarization, uHTS; actives 0.79% (n = 370,000); AID 1259318, 2017; Rev-erbα–FITC-DNA binding, 90 min; activity, % at 10 µM;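 active = activity above about 14%, limit read from the data; passing the limit was not always enough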
NR2E3 ag-1 – inhibitors of NR2E3-RetCOR corepressor binding, primary screen, NR2E3 agonist project, biochemical, TR-FRET, GST-NR2E3, biotin-RetCOR | Photoreceptor-specific nuclear receptor (Homo sapiens), Q9Y5X4 | actives 0.12% (n = 320,000) | inhibition of corepressor binding, % at 4.78 µM | 1536-well;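 active = percent inhibition above the cutoff of mean plus 3 SD of all tested compounds, set per screening campaign, cut at about 20% in these data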
Target sequence (Q9Y5X4 whole entry, looked up): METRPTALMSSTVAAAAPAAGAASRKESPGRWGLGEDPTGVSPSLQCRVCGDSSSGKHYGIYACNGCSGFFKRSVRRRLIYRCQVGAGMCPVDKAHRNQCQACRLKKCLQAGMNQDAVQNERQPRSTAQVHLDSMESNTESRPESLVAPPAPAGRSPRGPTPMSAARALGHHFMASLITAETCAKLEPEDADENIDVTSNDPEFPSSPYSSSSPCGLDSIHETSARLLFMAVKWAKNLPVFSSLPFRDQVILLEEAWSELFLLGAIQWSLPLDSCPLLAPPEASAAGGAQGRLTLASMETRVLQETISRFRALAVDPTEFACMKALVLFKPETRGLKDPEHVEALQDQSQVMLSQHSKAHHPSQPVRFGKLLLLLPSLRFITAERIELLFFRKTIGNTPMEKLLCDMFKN
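System: GST-tagged NR2E3 plus biotinylated RetCOR corepressor; Buffer or medium: pH 7.5 Tris-based buffer; Probe or stimulus: RetCOR corepressor, biotinylated, 7 nM; Doses: compound at 4.8 µM, single dose; Schedule: 5 h incubation at 4 °C; Technique: time-resolved FRET; Evaluation: percent inhibition of TR-FRET ratio; Replication: one well per compound, singlicate testing.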
NR2E3 ag-2 – NR2E3 agonists in two-hybrid cells, primary screen, cell-based, luminescence, CHO-S, Gal4-NCOR/VP16-NR2E3 | actives 0.35% (n = 360,000) | luciferase | AID 602229, 2012 | inhibition of corepressor binding, % at 3.98 µM;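 active = inhibition above the mean of all tested compounds plus 3 SD, cut at about 70% in these data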;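 note: higher means lower luciferase signal from less NR2E3 corepressor binding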
PG9 binder conf – binders of anti-gp120 antibody PG9, confirmation, biochemical, TR-FRET; shares compounds with PG9 binder; TR-FRET PG9 antibody binding; inhibition, % at 6.7 µM; actives 90% (n = 1,500); AID 651571, 2012; in the data active = inhibition above about 9%
PGV04 Ab binding – binders of control antibody PGV04, counter-screen for PG9 antibody binder project, biochemical, TR-FRET, distinct HIV envelope site. shares compounds with PG9 binder. TR-FRET PGV04 antibody-gp120 binding. inhibition, % at 6.7 µM. actives 95% (n = 1,500); in the data active = inhibition above about 9.5%
PG9 bind DR – small-molecule binders of antibody PG9, dose response, biochemical, TR-FRET, HIV-1 gp120 antibody | 95 tested, under 10 active | shares compounds with PG9 binder | TR-FRET PG9 antibody-gp120 binding inhibition | IC50, µM | AID 651848, 2012; in the data active = IC50 below about 10 µM
PGV04 binding DR – binders of control antibody PGV04, dose response, counter-screen for PG9 antibody binder project, biochemical, TR-FRET, distinct HIV envelope site | shares compounds with PG9 binder | TR-FRET binding to control antibody PGV04 | IC50, µM | actives 20% (n = 95) | AID 651937, 2012
PG126 DR counter – binders of control antibody PG126, dose response, counter-screen for PG9 antibody binder project, biochemical, TR-FRET, distinct HIV envelope site; shares compounds with PG9 binder; actives 20% (n = 95); AID 651939, 2012; TR-FRET binding to antibody PG126, counterscreen; IC50, µM
A number is an active result. This is a sample that favours compounds with a hit; in the whole collection about 1.4% have one here. Cut-off read from the data, not from the text of the source, unless noted: active = IC50 below about 9 µM; inactive = the rest.

`O=c1cc(-c2ccccc2)oc2ccc3ccccc3c12` gave PG9 binder 15, Rev-erbA mod inactive, NR2E3 ag-2 inactive, PG9 binder conf 16 and PGV04 Ab binding 24.
`CCOc1ccc2cc(C(=O)NCc3ccccc3)c(=N)oc2c1` gave PG9 binder 40, Rev-erbA mod inactive, NR2E3 ag-1 inactive, NR2E3 ag-2 inactive, PG9 binder conf 15, PGV04 Ab binding inactive, PG9 bind DR inactive, PGV04 binding DR inactive and PG126 DR counter inactive.
Screening COc1ccc(-c2cc(-c3ccc(O)cc3)nc(N)c2C#N)cc1 returned PG9 binder inactive, Rev-erbA mod inactive, NR2E3 ag-1 inactive and NR2E3 ag-2 inactive.
`COC(=O)[C@]12C[C@H](CC(=O)NCCc3ccccc3OC)C(=O)N(Cc3cccc4ccccc34)C1=C[C@H](C(C)C)O[C@@H]2C1CC1` gave Rev-erbA mod inactive.
Cc1cc(C(=O)NC2CCCc3c2cnn3-c2ccc(C)c(C)c2)no1 (stereo unspecified) was read as PG9 binder inactive, Rev-erbA mod inactive, NR2E3 ag-1 inactive and NR2E3 ag-2 inactive.
COc1ccc(S(=O)(=O)NNC(=O)c2csc(-n3nc(C)cc3C(F)(F)F)n2)cc1OC was read as PG9 binder 10.4, Rev-erbA mod inactive, NR2E3 ag-1 inactive, NR2E3 ag-2 inactive, PG9 binder conf inactive and PGV04 Ab binding 11.4.
For CCCNC(=O)Cc1c(OC)ccc2cc(Br)ccc12 the results were PG9 binder 11, Rev-erbA mod inactive, NR2E3 ag-1 inactive, NR2E3 ag-2 inactive, PG9 binder conf 24 and PGV04 Ab binding 31.
`CCOC(=O)c1sc(NC(=O)c2ccccc2C(=O)O)c(C(=O)OCC)c1C` gave PG9 binder inactive, Rev-erbA mod inactive, NR2E3 ag-1 inactive and NR2E3 ag-2 inactive.
For C/C(=N\NC(=S)NCCc1ccccc1)c1cccc(Br)c1 the results were PG9 binder inactive, Rev-erbA mod inactive, NR2E3 ag-1 inactive and NR2E3 ag-2 inactive.
For CCCCNC(=O)C1(C(C)=O)CC(C(=O)OCC)=NO1 (stereo unspecified) the results were Rev-erbA mod inactive.
O=C1C(=O)N(Cc2cccnc2)C(c2cccc(O)c2)/C1=C(\O)c1ccc2c(c1)OCCO2 (stereo unspecified) was read as PG9 binder 9.0, Rev-erbA mod inactive, NR2E3 ag-1 inactive, NR2E3 ag-2 inactive, PG9 binder conf 10.5 and PGV04 Ab binding 20.3.
`Cc1csc2c(=O)sc(NC(=O)c3ccco3)nc12` gave PG9 binder 37.4, Rev-erbA mod inactive, NR2E3 ag-1 inactive, NR2E3 ag-2 inactive, PG9 binder conf 48.6 and PGV04 Ab binding 78.0.
CC(C)Oc1ccc(C2C(C(=O)c3ccco3)=C(O)C(=O)N2Cc2cccnc2)cc1 (stereo unspecified) was read as PG9 binder 9.3, Rev-erbA mod inactive, NR2E3 ag-1 inactive, NR2E3 ag-2 inactive, PG9 binder conf 15 and PGV04 Ab binding 19.
For Cn1c(C(=O)N2CCN(c3nc4ccccc4s3)CC2)cc2sccc21 the results were PG9 binder 13.8, Rev-erbA mod inactive, NR2E3 ag-1 inactive, NR2E3 ag-2 inactive, PG9 binder conf 20.2 and PGV04 Ab binding 30.6.
For N#CCCCc1cn(-c2ccc(-c3noc4c3C(=O)N(CC(=O)N3CCOCC3)CC4)cc2)nn1 the results were Rev-erbA mod inactive.
Screening COc1ccc2c(-c3ccccc3)cc3nnnn3c2c1 returned PG9 binder 9.9, Rev-erbA mod inactive, NR2E3 ag-1 inactive, NR2E3 ag-2 inactive, PG9 binder conf 10 and PGV04 Ab binding 24.
`COC(=O)c1ccc(NC(=O)c2ccc(NC(=O)c3ccco3)cc2)cc1` gave PG9 binder 18.7, Rev-erbA mod inactive, NR2E3 ag-1 inactive, NR2E3 ag-2 inactive, PG9 binder conf 17.4, PGV04 Ab binding 10.7, PG9 bind DR inactive, PGV04 binding DR inactive and PG126 DR counter inactive.
Screening CCSc1nnc(NC(=O)C(Cc2ccccc2)n2cccc2)s1 (stereo unspecified) returned PG9 binder 10.0, Rev-erbA mod inactive, NR2E3 ag-1 inactive, NR2E3 ag-2 inactive, PG9 binder conf 20.8, PGV04 Ab binding 20.6, PG9 bind DR inactive, PGV04 binding DR inactive and PG126 DR counter inactive.
`C/C(=N\NC(=O)c1ccc(Cl)cc1)c1ccccn1` gave PG9 binder inactive, Rev-erbA mod inactive, NR2E3 ag-1 inactive and NR2E3 ag-2 inactive.
Fc1ccccc1-c1n[nH]c(=S)n1N=Cc1ccc(-c2ccccc2)cc1 was read as Rev-erbA mod inactive.
`Cc1csc2c(=O)sc(NC(=O)c3cccs3)nc12` gave PG9 binder 63.7, Rev-erbA mod inactive, NR2E3 ag-1 inactive, NR2E3 ag-2 inactive, PG9 binder conf 65.8 and PGV04 Ab binding 87.8.
`CCn1c(SCC(=O)Nc2nc3ccccc3s2)nnc1-c1ccc(Br)cc1` gave PG9 binder 21.1, Rev-erbA mod inactive, NR2E3 ag-1 inactive, NR2E3 ag-2 inactive, PG9 binder conf 23.4 and PGV04 Ab binding 35.1.
CC(=O)c1ccc(NC(=O)COc2ccccc2C(=O)Nc2ccc(C)cn2)cc1 was read as PG9 binder 26.3, Rev-erbA mod inactive, NR2E3 ag-1 inactive, NR2E3 ag-2 inactive, PG9 binder conf 27.9 and PGV04 Ab binding 42.1.
For CC(C)=CCC/C(C)=C/CN1C(=O)N(c2ccc(F)cc2)[C@H]2C[C@@H](c3ccccc3)[C@@H](C)[C@@H](C(=O)N3CCOCC3)C[C@H]21 the results were PG9 binder inactive and Rev-erbA mod inactive.
For O=S(=O)(Nc1ccc(C(O)(C(F)(F)F)C(F)(F)F)cc1)c1cccs1 the results were Rev-erbA mod inactive.
For CCC(=O)Nc1c(S(=O)(=O)c2ccccc2)c2nc3ccccc3nc2n1C(C)c1ccccc1 (stereo unspecified) the results were PG9 binder inactive, Rev-erbA mod inactive, NR2E3 ag-1 inactive and NR2E3 ag-2 inactive.
